Test results reported in ChEMBL document CHEMBL1143293, “5-Substituted pyrido[2,3-d]pyrimidine, an inhibitor against three receptor tyrosine kinases” (Bioorg Med Chem Lett, 2009).
Active and inactive are the calls of the source. The calls are words filed in the database; no cut-off is given here.

Experiments:
HUVEC [1] = test: Inhibition of rhFGF2-induced HUVEC proliferation; assay type: functional, cell-based; conditions: Homo sapiens; for minimal effective concentration: read-out: MEC
Summary of the method: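 HUVEC proliferation was induced with recombinant human FGF-2 in the presence of compound. Inhibition was reported as IC50 (μM) and as the minimum effective concentration.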

HUVEC [2] = test: Cytotoxicity against HUVEC cells; assay type: cell-based; conditions: human
Summary of the method: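 Cytotoxicity was taken from HUVEC proliferation run without rhFGF-2 stimulation, and the value was reported as the minimum cytotoxic concentration.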

[3] = molecular target: Fibroblast growth factor receptor 1 (Homo sapiens, UniProt P11362); test: Inhibition of human FGFR1 expressed in insect cells by HTRF method
[4] = molecular target: Vascular endothelial growth factor receptor 2 (Homo sapiens, UniProt P35968); test: Inhibition of VEGFR2
[5] = molecular target: Platelet-derived growth factor receptor beta (Homo sapiens, UniProt P09619); test: Inhibition of PDGFRbeta
[6] = molecular target: Epidermal growth factor receptor (Homo sapiens, UniProt P00533)
[7] = molecular target: RAC-alpha serine/threonine-protein kinase (Homo sapiens) (UniProt P31749); test: Inhibition of recombinant human FGF2-induced AKT phosphorylation in HUVEC cells by Western blot; assay type: cell-based
HUVEC [8] = test: Inhibition of recombinant human FGF2-induced ERK phosphorylation in HUVEC cells by Western blot; assay type: cell-based
[9] = molecular target: c-Jun N-terminal kinase, JNK (Homo sapiens) (UniProt P45983+P53779+P45984); test: Inhibition of recombinant human FGF2-induced JNK phosphorylation in HUVEC cells by Western blot; assay type: cell-based
HUVEC [10] = test: Antiangiogenic activity in HUVEC cells assessed incomplete narrow tube formation after 4 hrs by tube formation assay; assay type: functional, cell-based; conditions: Homo sapiens
Summary of the method: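 HUVEC seeded onto wells coated with Matrigel, with compound present at 1, 3, 10 and 25 μM; FGF-2-stimulated and untreated controls included. After 4 h at 37 °C, cultures were fixed with glutaraldehyde and the length of the capillary-like tubes was measured. Data are means + SD of four wells from a representative experiment.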

Platelet-derived growth factor receptor beta, sequence (P09619 whole entry): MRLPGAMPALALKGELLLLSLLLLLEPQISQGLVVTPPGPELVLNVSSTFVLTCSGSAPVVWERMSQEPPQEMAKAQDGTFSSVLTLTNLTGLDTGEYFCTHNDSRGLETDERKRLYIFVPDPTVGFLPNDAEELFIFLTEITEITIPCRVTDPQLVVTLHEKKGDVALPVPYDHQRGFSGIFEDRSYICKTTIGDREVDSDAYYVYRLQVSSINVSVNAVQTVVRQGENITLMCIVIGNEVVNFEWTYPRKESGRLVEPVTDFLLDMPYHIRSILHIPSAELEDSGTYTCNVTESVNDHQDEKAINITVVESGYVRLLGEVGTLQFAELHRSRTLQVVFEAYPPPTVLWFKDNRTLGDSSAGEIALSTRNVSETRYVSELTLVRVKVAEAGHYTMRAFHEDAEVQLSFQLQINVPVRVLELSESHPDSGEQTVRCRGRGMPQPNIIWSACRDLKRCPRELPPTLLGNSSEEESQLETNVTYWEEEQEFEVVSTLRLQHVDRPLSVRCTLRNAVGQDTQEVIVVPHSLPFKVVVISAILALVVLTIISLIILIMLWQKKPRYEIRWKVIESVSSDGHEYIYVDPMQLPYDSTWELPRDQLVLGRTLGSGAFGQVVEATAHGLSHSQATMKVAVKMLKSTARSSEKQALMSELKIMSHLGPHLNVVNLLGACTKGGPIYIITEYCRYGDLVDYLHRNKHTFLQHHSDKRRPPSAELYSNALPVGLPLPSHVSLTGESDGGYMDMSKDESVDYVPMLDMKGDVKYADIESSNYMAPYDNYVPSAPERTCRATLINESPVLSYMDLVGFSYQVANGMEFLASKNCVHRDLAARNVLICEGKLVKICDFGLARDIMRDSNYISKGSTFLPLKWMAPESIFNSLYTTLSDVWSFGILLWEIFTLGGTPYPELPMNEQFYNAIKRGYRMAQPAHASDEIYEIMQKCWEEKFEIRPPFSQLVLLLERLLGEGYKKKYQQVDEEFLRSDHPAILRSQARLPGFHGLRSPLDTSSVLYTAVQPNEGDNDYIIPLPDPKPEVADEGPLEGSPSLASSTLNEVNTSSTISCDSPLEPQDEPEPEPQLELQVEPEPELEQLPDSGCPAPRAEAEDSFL
Vascular endothelial growth factor receptor 2, sequence (P35968 whole entry): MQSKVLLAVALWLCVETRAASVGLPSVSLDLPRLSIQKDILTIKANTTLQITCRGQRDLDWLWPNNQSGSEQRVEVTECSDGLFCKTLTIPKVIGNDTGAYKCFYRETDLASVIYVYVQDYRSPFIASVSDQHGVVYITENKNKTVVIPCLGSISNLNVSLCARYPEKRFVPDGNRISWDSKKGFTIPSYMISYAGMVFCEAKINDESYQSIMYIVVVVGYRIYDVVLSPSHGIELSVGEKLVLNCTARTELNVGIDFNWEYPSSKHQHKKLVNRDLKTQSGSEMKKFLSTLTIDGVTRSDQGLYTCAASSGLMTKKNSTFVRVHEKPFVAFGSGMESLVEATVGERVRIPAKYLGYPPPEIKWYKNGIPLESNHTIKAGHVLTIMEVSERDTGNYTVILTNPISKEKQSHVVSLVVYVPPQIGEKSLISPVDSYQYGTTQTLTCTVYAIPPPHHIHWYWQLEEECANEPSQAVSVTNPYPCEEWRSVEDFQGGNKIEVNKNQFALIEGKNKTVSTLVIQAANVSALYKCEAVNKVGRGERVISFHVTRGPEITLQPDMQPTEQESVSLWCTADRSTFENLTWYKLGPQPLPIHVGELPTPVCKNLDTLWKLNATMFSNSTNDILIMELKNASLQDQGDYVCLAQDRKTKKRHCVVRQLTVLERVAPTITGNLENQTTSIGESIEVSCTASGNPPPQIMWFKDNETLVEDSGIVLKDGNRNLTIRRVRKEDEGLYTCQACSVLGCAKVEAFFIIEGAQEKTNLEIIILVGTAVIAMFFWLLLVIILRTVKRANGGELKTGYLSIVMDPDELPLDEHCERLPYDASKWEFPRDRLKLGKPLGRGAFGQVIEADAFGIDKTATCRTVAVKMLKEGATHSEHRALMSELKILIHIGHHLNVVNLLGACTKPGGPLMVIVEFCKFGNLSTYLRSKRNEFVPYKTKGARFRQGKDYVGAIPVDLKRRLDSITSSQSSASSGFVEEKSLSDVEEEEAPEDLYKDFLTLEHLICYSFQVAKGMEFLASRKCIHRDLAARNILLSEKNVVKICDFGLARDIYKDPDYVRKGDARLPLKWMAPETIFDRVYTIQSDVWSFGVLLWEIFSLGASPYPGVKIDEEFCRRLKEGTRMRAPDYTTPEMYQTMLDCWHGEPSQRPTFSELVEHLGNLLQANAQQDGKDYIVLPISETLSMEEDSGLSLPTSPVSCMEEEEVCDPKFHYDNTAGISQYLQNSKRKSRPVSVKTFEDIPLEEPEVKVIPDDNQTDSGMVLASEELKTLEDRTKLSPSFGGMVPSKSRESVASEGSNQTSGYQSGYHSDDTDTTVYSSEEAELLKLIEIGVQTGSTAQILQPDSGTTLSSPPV
Fibroblast growth factor receptor 1, sequence (P11362 whole entry): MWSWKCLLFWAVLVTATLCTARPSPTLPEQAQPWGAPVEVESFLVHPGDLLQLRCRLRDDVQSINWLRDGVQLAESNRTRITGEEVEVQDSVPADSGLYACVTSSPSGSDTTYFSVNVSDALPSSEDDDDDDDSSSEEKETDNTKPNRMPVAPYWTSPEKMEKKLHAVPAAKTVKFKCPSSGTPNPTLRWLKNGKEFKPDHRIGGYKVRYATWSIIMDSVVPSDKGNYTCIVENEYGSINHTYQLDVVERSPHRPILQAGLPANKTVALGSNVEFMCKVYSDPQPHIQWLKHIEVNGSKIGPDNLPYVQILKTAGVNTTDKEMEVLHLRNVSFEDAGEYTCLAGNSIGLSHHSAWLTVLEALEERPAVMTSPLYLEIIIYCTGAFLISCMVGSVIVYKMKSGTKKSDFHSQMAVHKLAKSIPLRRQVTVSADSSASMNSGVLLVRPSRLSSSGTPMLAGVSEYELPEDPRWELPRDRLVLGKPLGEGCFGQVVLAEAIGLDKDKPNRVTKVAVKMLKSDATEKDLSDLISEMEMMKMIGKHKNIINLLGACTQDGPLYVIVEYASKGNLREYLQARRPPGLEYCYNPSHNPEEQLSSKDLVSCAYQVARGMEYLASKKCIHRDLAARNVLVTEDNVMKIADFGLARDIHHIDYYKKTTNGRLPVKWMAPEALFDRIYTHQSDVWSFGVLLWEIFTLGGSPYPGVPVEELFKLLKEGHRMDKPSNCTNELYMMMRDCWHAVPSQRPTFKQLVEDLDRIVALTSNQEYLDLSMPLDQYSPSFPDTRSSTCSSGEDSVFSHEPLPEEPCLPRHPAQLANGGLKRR
Epidermal growth factor receptor, sequence (P00533 whole entry): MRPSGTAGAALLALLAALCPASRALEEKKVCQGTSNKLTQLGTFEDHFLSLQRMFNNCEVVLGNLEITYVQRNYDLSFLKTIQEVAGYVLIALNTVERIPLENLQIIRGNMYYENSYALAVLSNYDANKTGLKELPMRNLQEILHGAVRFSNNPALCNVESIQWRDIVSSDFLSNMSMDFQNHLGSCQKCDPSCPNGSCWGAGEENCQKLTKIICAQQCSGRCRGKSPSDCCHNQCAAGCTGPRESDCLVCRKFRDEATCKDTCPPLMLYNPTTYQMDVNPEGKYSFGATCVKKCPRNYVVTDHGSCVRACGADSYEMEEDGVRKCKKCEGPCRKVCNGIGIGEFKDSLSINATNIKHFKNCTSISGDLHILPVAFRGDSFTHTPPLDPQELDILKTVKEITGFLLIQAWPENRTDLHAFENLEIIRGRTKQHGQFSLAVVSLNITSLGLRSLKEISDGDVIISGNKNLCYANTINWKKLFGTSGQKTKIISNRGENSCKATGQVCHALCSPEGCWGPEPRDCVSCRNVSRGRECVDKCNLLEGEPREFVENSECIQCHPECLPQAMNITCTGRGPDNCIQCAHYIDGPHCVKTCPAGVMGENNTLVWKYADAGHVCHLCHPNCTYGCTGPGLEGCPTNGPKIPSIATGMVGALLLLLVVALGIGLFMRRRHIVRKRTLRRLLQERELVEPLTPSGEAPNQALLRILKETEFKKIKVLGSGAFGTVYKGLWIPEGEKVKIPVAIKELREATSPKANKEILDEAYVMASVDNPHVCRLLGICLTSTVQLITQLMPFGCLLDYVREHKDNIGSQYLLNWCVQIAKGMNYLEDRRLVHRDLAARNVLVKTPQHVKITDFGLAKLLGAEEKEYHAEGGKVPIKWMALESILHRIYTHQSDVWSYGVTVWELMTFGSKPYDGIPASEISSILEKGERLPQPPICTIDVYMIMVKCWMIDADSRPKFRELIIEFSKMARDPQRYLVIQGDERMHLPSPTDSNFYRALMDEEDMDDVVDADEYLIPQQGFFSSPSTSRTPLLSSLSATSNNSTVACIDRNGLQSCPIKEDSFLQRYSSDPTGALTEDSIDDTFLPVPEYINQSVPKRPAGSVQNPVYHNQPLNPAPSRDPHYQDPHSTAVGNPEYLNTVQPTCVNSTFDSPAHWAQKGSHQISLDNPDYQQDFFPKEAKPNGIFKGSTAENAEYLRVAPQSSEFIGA
RAC-alpha serine/threonine-protein kinase (Homo sapiens), sequence (P31749 whole entry): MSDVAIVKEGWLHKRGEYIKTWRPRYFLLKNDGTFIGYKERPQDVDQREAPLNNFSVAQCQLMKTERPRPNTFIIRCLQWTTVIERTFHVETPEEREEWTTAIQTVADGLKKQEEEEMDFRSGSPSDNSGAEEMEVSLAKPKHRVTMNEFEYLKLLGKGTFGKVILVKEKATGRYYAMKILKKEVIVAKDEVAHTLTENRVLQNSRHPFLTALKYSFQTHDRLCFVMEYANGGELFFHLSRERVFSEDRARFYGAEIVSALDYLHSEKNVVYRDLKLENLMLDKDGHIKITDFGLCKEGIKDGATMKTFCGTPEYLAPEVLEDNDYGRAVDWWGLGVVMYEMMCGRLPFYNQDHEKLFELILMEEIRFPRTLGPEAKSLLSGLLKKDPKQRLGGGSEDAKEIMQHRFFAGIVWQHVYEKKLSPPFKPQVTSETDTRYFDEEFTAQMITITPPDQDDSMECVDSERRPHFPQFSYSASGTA

Row | IC50 [5] [nM] | SMILES | minimal effective concentration (HUVEC [1]) [µM] | Activity (HUVEC [2]) [µM] | IC50 (HUVEC [1]) [nM] | other results
1 |  | Cc1[nH]c(/C=C2\C(=O)Nc3ccc(C(=O)NNc4ccccc4[N+](=O)[O-])cc32)c(C)c1CCC(=O)O | 50 | 50 |  | 
2 |  | Cc1[nH]c(/C=C2\C(=O)Nc3ccc(C(=O)NNc4ccc(C(F)(F)F)cc4)cc32)c(C)c1CCC(=O)O | 50 | 50 |  | 
3 | 780 | COc1cc(OC)cc(-c2ccc3c(c2)NC(=O)/C3=C\c2[nH]c(C)c(CCC(=O)O)c2C)c1 |  |  | 18200 | IC50 [3]: 520 nM; IC50 [4]: 930 nM; IC50 [6]: > 100000 nM
4 | 50 | Cc1[nH]c(/C=C2\C(=O)Nc3ccccc32)c(C)c1CCC(=O)O [ORANTINIB] | 10 |  | > 50000 | 
5 |  | Cc1[nH]c(/C=C2\C(=O)Nc3ccc(C(=O)NNc4ccccc4Cl)cc32)c(C)c1CCC(=O)O | 50 |  |  | 
6 |  | Cc1[nH]c(/C=C2\C(=O)Nc3ccc(C(=O)NNc4ccc(C#N)cc4)cc32)c(C)c1CCC(=O)O | > 50 | 50 |  | 

Row | SMILES | IC50 [5] [nM] | minimal effective concentration (HUVEC [1]) [µM] | Activity (HUVEC [2]) [µM] | IC50 (HUVEC [1]) [nM] | other results
7 | Cc1[nH]c(/C=C2\C(=O)Nc3ccc(C(=O)NNc4ccccc4)cc32)c(C)c1CCC(=O)O | 40 | 10 | 50 | 27400 | IC50 [3]: 100 nM; IC50 [4]: 70 nM; Activity [7]: Active; Activity (HUVEC [8]): Active; Activity [9]: Active; Activity (HUVEC [10]): Dose-dependent effect; IC50 [6]: 3480 nM
